# Experimental data: publication PMC8929358 (Pharmacology Research & Perspectives, 2021)
# Entries after “also recorded” stand apart in the source; their conditions may differ. Where two headings read alike, the source gives them in different places.
# Legend:
# [1] = format: in vivo, rat; conditions: oral 100 mg/kg; for Feces, % of administered dose: feces pools 0–48 h
# Outline: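 In Sprague Dawley rats given 100 mg/kg [14C]-labelled compound (100 μCi/kg) orally in 0.2% HPMC, heparinized blood was taken by cardiac puncture at 2–168 h. Plasma was precipitated with MeOH/ACN (50:50), dried under N2 and reconstituted. Urine (0–6, 6–24 h) and feces (0–12, 12–24, 24–48 h) were pooled and stored at −80°C. Analysis used accurate-mass LC-MS with offline radiodetection.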
# [2] = format: in vivo, rat; conditions: plasma; for Tmax: median (range)
# rat soluble COMT = molecular target: T1, rat soluble COMT (Rattus norvegicus, UniProt P22734); assay: COMT activity; format: biochemical; conditions: for Effect upon COMT activity: up to 3000 nM
# T1 sequence (P22734 1-221 isoform P22734-2): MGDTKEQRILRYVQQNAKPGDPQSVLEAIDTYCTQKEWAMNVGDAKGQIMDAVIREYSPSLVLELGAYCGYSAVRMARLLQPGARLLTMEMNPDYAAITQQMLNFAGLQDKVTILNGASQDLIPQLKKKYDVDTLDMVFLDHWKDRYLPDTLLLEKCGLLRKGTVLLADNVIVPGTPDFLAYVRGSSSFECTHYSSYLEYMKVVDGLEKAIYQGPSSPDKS
# HLS9, HIS9, and SULT1A1 = assay: Inhibition of opicapone sulfation, result in words for all enzyme sources; format: biochemical, human; conditions: acetaminophen 1–500 μM; quercetin and 2,6-dichloro-4-nitrophenol 0.05–100 μM
# [3] = rat, po, 1 g/kg, t max, oral 1 g/kg opicapone
smiles,measurement,setting,value
"Cc1nc(Cl)c(-c2noc(-c3cc(O)c(O)c([N+](=O)[O-])c3)n2)c(C)c1Cl [BIA 9‐1079, 5-(3-(2,5-dichloro-4,6-dimethylpyridin-3-yl)-1,2,4-oxadiazol-5-yl)-3-nitrobenzene-1,2-diol]","Feces, % of administered dose","[1]; ND = not detected, 100 mg/kg",1.14%
same,Detectable in the circulation up to (time post-dose),[1]; plasma,8 h
same,AUC(0-t),"[2]; rat, po, 1 g/kg",4080 ng·h/mL
same,Cmax,"[2]; rat, po, 1 g/kg",381 ng/mL
same,Tmax,[2]; [3],4 h
same,IC50,rat soluble COMT,128 nM
same,Effect upon COMT activity,rat soluble COMT,active in inhibiting the enzyme
"COc1cc(-c2nc(-c3c(C)c(Cl)c(C)[n+]([O-])c3Cl)no2)cc([N+](=O)[O-])c1O [BIA 9‐1100, 2,5-dichloro-3-(5-(4-hydroxy-3-methoxy-5-nitrophenyl)-1,2,4-oxadiazol-3-yl)-4,6-dimethylpyridine 1-oxide]",AUC(0-t),"[2]; rat, po, 1 g/kg",7920 ng·h/mL
same,Cmax,"[2]; rat, po, 1 g/kg",1420 ng/mL
same,Tmax,[2]; [3],1.5 h
same,Effect upon COMT activity,rat soluble COMT,no modulatory effect
"COc1c(O)cc(-c2nc(-c3c(C)c(Cl)c(C)[n+]([O-])c3Cl)no2)cc1[N+](=O)[O-] [BIA 9‐1104, 2,5-dichloro-3-(5-(3-hydroxy-4-methoxy-5-nitrophenyl)-1,2,4-oxadiazol-3-yl)-4,6-dimethylpyridine 1-oxide]",IC50,rat soluble COMT,429 nM
same,Effect upon COMT activity,rat soluble COMT,active in inhibiting the enzyme; also recorded: endowed with activity in inhibiting COMT
"Cc1nc(Cl)c(-c2noc(-c3cc(OS(=O)(=O)O)c(O)c([N+](=O)[O-])c3)n2)c(C)c1Cl.c1ccncc1 [BIA 9‐1105, pyridinium 5-(3-(2,5-dichloro-4,6-dimethylpyridin-3-yl)-1,2,4-oxadiazol-5-yl)-2-hydroxy-3-nitrophenyl sulfate]",C max,"[2]; oral 1 g/kg opicapone, mean (SD)",58.2 (32.6) ng/ml
same,AUC0–t,"[2]; oral 1 g/kg opicapone, mean (SD), sampling to 48 h",1322.5 (503.5) ng.h/ml
same,Tmax,[2]; oral 1 g/kg opicapone,16 (8–24) h
"Cc1c(Cl)c(C)[n+]([O-])c(Cl)c1-c1noc(-c2cc(O[C@@H]3O[C@H](C(=O)O)[C@@H](O)[C@H](O)[C@H]3O)c(O)c([N+](=O)[O-])c2)n1 [BIA 9‐1106, 3-(5-(3-((2S,3R,4S,5S,6S)-6-carboxy-3,4,5-trihydroxytetrahydro-2H-pyran-2-yloxy)-4-hydroxy-5-nitrophenyl)-1,2,4-oxadiazol-3-yl)-2,5-dichloro-4,6-dimethylpyridine 1-oxide]","Urine, % of administered dose","[1]; urine pools 0–24 h, ND = not detected",0.85%
same,Cmax,"[2]; rat, po, 1 g/kg",4290 ng/mL
"Cc1nc(Cl)c(-c2noc(-c3cc(O[C@@H]4O[C@H](C(=O)O)[C@@H](O)[C@H](O)[C@H]4O)c(O)c([N+](=O)[O-])c3)n2)c(C)c1Cl [BIA 9‐1107, (2S,3S,4S,5R,6S)-6-(5-(3-(2,5-dichloro-4,6-dimethylpyridin-3-yl)-1,2,4-oxadiazol-5-yl)-2-hydroxy-3-nitrophenoxy)-3,4,5-trihydroxy-tetrahydro-2H-pyran-2-carboxylic acid]",Amount detected in circulation,[2]; oral 1 g/kg opicapone,only traceable amounts
"Nc1cc(C(=O)O)cc(O)c1O [BIA 9‐3721, 3-amino-4,5-dihydroxybenzoic acid]","Feces, % of administered dose",[1]; ND = not detected,1.87%
"CC(=O)Nc1cc(C(=O)O)cc(O)c1O [BIA 9‐3752, 3-acetamido-4,5-dihydroxybenzoic acid]",Effect upon COMT activity,rat soluble COMT,no modulatory effect
"O=[N+]([O-])c1cc(Cl)c(O)c(Cl)c1 [DCNP, 2,6‐dichloro‐4‐nitrophenol]",Inhibition of the sulfate conjugation of opicapone,"HLS9, HIS9, and SULT1A1",completely inhibited
"O=c1c(O)c(-c2ccc(O)c(O)c2)oc2cc(O)cc(O)c12 [Quercetin, quercetin]",Inhibition of the sulfate conjugation of opicapone,"HLS9, HIS9, and SULT1A1",completely inhibited
CC(=O)Nc1ccc(O)cc1 [acetaminophen],Inhibition of the sulfate conjugation of opicapone,"HLS9, HIS9, and SULT1A1",No inhibition
